Assays:
HL60 = experiment: NCI-60 screening, HL60; type: cell-based; settings: Homo sapiens, HL-60, read-out: GI50, HL60
LOX IMVI = experiment: NCI-60 screening, LOX IMVI; type: cell-based; settings: Homo sapiens, read-out: GI50, LOX IMVI
MDA-MB-231 = experiment: cells; type: cell-based; settings: Homo sapiens, MDA-MB-231, read-out: Antiproliferative effect IC50, MDA-MB-231
MALME-3M = experiment: NCI-60 screening, MALME-3M; type: cell-based; settings: Homo sapiens, read-out: GI50, MALME-3M
MOLT-4 = experiment: NCI-60 screening, MOLT-4; type: cell-based; settings: Homo sapiens, MOLT-4, read-out: GI50, MOLT-4
OVCAR-3 = experiment: NCI-60 screening, OVCAR-3; type: cell-based; settings: Homo sapiens, OVCAR-3, read-out: GI50, OVCAR-3
M14 = experiment: NCI-60 screening, M14; type: cell-based; settings: Homo sapiens, M14, read-out: GI50, M14
JAK3 = JAK3 (Homo sapiens, UniProt P52333); experiment: Kinase inhibition assay; type: biochemical
TYK2 = TYK2 (Homo sapiens, UniProt P29597); experiment: Kinase inhibition assay; type: biochemical
JAK1 = JAK1 (Homo sapiens, UniProt P23458); experiment: Kinase inhibition assay; type: biochemical
NCI-H522 = experiment: NCI-60 screening, NCI-H522; type: cell-based; settings: Homo sapiens, NCI-H522, read-out: GI50, NCI-H522
JAK2 = JAK2 (Homo sapiens, UniProt O60674); experiment: Kinase inhibition assay; type: biochemical
HDAC8 = HDAC8 (Homo sapiens, UniProt Q9BY41); experiment: In vitro HDAC enzyme assay; type: biochemical
SK-MEL-2 = experiment: NCI-60 screening, SK-MEL-2; type: cell-based; settings: Homo sapiens, SK-MEL-2, read-out: GI50, SK-MEL-2
ACHN = experiment: NCI-60 screening, ACHN; type: cell-based; settings: Homo sapiens, read-out: GI50, ACHN
SK-MEL-5 = experiment: NCI-60 screening, SK-MEL-5; type: cell-based; settings: Homo sapiens, SK-MEL-5, read-out: GI50, SK-MEL-5
HS 578 T = experiment: NCI-60 screening, HS 578 T; type: cell-based; settings: Homo sapiens, read-out: GI50, HS 578 T
RPMI-8226 [1] = experiment: NCI-60 screening, RPMI-8226; type: cell-based; settings: Homo sapiens, RPMI-8226, read-out: GI50, RPMI-8226
RPMI-8226 cells = experiment: Apoptosis assay; type: cell-based, human; settings: 1 μM, 48 h, flow cytometry
SNB-75 = experiment: NCI-60 screening, SNB-75; type: cell-based; settings: Homo sapiens, SNB-75, read-out: GI50, SNB-75
MDA-MB-231/ATCC = experiment: NCI-60 screening, MDA-MB-231/ATCC; type: cell-based; settings: Homo sapiens, MDA-MB-231, read-out: GI50, MDA-MB-231/ATCC
HCT-116 = experiment: NCI-60 screening, HCT-116; type: cell-based; settings: Homo sapiens, HCT-116, read-out: GI50, HCT-116
HDAC2 = HDAC2 (Homo sapiens, UniProt Q92769); experiment: In vitro HDAC enzyme assay; type: biochemical
HDAC1 = HDAC1 (Homo sapiens, UniProt Q13547); experiment: In vitro HDAC enzyme assay; type: biochemical
HDAC3 = HDAC3 (Homo sapiens, UniProt O15379); experiment: In vitro HDAC enzyme assay; type: biochemical
HCT-15 = experiment: NCI-60 screening, HCT-15; type: cell-based; settings: Homo sapiens, HCT-15, read-out: GI50, HCT-15
K-562 = experiment: NCI-60 screening, K-562; type: cell-based; settings: Homo sapiens, K562, read-out: GI50, K-562
HDAC11 = HDAC11 (Homo sapiens, UniProt Q96DB2); experiment: In vitro HDAC enzyme assay; type: biochemical
[2] = Microsomal stability assay; type: in vitro ADME; settings: human, human liver microsomes, pH 7.4
Outline: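 Human liver microsomes at 0.8 mg/mL, with magnesium chloride and potassium phosphate buffer (pH 7.4), incubated with test compound at 0.5 μM. Mix prewarmed 5 min at 37 °C, then started with NADPH. Stopped at 0, 5, 10, 15, 30, 60 or 90 min with ice-cold ethyl acetate, spun 4000 rpm for 10 min at 4 °C. Supernatant analysed by LC-MS/MS and half-life determined.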

RPMI-8226 [3] = experiment: cells; type: cell-based; settings: Homo sapiens, RPMI-8226, read-out: Antiproliferative effect IC50, RPMI-8226
SNB-19 = experiment: NCI-60 screening, SNB-19; type: cell-based; settings: Homo sapiens, SNB-19, read-out: GI50, SNB-19
SR = experiment: NCI-60 screening, SR; type: cell-based; settings: Homo sapiens, read-out: GI50, SR
SK-MEL-28 = experiment: NCI-60 screening, SK-MEL-28; type: cell-based; settings: Homo sapiens, SK-MEL-28, read-out: GI50, SK-MEL-28
CCRF-CEM = experiment: NCI-60 screening, CCRF-CEM; type: cell-based; settings: Homo sapiens, read-out: GI50, CCRF-CEM
HDAC7 = HDAC7 (Homo sapiens, UniProt Q8WUI4); experiment: In vitro HDAC enzyme assay; type: biochemical
UACC-62 = experiment: NCI-60 screening, UACC-62; type: cell-based; settings: Homo sapiens, UACC-62, read-out: GI50, UACC-62
HDAC5 = HDAC5 (Homo sapiens, UniProt Q9UQL6); experiment: In vitro HDAC enzyme assay; type: biochemical
Chain of HDAC5 (Q9UQL6 whole entry): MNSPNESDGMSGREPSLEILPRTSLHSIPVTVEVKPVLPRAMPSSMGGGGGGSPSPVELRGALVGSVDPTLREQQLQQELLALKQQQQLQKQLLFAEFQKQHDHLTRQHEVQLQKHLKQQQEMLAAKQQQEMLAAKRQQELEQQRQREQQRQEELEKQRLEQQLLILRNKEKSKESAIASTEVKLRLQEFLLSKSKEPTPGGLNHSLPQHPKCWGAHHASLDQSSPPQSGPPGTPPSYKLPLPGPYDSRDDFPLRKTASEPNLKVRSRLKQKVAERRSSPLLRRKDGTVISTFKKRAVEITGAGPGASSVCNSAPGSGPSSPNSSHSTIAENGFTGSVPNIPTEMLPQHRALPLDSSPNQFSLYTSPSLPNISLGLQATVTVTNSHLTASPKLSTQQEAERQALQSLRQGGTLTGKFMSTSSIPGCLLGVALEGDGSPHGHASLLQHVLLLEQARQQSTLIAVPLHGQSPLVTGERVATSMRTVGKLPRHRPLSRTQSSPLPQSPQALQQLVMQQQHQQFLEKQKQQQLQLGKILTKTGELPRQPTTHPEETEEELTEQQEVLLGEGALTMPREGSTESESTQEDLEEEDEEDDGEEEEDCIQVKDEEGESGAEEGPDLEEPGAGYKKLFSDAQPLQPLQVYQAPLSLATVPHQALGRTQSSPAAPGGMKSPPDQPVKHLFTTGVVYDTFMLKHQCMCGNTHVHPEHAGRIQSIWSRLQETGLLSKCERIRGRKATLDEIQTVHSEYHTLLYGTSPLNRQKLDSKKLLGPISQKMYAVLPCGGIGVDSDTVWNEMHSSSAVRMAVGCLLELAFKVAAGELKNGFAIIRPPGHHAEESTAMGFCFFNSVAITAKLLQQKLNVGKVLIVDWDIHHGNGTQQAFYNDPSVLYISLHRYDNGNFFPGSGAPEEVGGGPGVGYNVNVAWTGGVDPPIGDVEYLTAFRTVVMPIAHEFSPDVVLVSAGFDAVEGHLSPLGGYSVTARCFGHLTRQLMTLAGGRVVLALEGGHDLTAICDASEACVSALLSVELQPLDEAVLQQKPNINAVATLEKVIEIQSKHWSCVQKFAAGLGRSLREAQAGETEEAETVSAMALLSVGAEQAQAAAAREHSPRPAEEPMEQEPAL

Chain of TYK2 (P29597 whole entry): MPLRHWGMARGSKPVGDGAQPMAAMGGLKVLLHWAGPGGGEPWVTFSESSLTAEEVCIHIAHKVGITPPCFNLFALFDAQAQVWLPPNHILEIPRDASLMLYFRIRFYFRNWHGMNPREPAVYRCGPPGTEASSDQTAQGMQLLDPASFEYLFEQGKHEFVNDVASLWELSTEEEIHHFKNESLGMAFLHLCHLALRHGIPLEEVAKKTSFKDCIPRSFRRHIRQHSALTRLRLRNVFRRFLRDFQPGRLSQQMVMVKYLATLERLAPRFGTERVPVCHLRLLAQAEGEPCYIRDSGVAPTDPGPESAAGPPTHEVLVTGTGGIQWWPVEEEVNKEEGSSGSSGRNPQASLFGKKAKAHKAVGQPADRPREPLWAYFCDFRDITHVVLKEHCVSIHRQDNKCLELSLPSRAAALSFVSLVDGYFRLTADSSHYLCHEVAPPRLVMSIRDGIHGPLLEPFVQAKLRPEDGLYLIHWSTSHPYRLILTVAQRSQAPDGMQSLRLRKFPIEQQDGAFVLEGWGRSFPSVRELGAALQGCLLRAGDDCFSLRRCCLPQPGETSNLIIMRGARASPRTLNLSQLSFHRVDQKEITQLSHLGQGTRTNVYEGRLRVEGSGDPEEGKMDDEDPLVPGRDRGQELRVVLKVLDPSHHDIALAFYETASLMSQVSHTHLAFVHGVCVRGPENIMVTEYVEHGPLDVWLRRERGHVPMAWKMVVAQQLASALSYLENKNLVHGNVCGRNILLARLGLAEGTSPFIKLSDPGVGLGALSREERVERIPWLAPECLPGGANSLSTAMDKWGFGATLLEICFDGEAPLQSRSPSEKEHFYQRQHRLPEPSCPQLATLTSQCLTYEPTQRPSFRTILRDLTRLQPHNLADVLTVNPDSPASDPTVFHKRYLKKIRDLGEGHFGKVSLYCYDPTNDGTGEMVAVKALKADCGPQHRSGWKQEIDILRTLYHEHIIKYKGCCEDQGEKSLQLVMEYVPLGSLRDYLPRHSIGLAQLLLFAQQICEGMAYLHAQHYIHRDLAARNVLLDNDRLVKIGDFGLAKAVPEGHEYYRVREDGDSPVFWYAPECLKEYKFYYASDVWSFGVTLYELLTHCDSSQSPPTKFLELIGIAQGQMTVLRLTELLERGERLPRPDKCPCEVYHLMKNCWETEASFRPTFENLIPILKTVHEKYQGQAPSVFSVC
Chain of JAK3 (P52333 whole entry): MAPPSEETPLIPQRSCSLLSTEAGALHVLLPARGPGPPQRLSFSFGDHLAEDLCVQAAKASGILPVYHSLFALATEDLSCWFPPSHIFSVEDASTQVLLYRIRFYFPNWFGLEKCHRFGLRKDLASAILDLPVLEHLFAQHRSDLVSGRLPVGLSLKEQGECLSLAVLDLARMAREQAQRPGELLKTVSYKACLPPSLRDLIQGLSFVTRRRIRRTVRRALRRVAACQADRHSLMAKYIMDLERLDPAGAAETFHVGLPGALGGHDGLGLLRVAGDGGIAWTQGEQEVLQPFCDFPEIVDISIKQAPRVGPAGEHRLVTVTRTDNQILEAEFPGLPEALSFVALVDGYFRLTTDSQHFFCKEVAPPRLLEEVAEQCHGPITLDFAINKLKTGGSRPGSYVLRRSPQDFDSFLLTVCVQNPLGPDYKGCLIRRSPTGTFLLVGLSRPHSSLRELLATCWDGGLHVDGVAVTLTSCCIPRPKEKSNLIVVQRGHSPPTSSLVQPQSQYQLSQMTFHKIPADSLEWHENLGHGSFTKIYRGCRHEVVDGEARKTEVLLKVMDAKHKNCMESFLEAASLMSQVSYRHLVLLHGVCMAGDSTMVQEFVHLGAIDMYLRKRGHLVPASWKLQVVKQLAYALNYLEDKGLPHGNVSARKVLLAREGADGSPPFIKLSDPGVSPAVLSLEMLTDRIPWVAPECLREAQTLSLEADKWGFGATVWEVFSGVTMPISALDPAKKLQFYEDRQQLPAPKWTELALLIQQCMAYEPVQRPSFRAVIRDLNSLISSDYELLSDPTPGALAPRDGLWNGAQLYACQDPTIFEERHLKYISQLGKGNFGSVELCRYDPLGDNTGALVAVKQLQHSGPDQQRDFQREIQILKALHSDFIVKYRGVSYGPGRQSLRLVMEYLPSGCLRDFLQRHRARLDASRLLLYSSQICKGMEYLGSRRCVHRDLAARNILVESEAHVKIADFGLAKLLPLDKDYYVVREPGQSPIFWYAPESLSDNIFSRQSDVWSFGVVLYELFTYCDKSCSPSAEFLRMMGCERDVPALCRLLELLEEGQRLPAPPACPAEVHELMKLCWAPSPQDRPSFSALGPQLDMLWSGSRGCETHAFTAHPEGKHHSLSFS
Chain of HDAC1 (Q13547 whole entry): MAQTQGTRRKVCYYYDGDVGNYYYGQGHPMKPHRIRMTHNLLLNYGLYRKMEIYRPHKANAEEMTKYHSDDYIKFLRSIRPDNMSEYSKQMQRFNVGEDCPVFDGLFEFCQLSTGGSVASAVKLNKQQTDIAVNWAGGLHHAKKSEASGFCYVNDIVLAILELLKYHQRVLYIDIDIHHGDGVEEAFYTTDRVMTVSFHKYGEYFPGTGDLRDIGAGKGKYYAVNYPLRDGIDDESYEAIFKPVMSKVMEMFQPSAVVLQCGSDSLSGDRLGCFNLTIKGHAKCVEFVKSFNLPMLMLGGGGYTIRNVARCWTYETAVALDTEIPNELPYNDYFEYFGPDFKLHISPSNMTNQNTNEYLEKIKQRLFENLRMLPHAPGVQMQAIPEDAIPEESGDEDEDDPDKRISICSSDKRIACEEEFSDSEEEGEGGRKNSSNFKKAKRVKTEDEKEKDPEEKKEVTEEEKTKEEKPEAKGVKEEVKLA
Chain of HDAC3 (O15379 whole entry): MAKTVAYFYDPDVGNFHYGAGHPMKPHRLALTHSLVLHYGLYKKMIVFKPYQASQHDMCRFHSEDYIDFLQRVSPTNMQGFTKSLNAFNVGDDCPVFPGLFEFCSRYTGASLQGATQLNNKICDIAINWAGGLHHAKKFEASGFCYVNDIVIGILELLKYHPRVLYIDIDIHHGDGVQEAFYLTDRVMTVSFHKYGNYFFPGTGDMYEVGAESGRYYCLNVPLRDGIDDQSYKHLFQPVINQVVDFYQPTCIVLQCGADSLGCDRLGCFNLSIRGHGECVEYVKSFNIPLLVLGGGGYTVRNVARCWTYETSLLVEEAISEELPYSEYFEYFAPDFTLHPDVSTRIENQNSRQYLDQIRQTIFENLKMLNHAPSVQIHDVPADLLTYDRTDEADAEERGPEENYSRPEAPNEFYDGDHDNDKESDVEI
Chain of HDAC3 (Q9Y618 395-489 partner limits assumed): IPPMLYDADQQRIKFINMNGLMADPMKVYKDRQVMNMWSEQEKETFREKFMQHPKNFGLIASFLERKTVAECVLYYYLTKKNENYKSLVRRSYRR
Chain of HDAC2 (Q92769 whole entry): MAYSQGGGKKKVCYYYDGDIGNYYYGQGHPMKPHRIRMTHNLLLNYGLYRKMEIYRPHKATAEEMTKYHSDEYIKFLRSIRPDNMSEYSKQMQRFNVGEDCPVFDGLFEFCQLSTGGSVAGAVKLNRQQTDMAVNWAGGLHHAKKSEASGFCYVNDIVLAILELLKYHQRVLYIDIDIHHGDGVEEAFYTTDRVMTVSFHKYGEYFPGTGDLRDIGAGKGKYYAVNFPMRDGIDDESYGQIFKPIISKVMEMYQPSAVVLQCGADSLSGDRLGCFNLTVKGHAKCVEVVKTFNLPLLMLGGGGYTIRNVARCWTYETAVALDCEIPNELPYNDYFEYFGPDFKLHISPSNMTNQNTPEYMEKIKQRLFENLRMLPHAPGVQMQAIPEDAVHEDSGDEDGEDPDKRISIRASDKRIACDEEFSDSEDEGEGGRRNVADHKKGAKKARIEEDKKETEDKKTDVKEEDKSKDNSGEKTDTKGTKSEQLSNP

IC50 (MDA-MB-231): 750 ± 30 nM
IC50 (JAK3): > 10000 nM
JAK3 IC50 (JAK3; duplicate, SD <15%): very poor inhibitory activities
IC50 (TYK2): 860 ± 33 nM
TYK2 IC50 (TYK2; duplicate, SD <15%): very poor inhibitory activities
IC50 (JAK1): 165 ± 13 nM
IC50 (JAK2): 278 ± 20 nM
IC50 (HDAC8): 640 ± 28.3 nM
IC50 (HDAC2): 36.5 ± 0.95 nM
Fold weaker on HDAC2 than HDAC6 (HDAC2; IC50 HDAC2 vs HDAC6): ~8.5 fold
IC50 (HDAC1): 25.4 ± 1.2 nM
Fold weaker on HDAC1 than HDAC6 (HDAC1; IC50 HDAC1 vs HDAC6): ~6 fold
IC50 (HDAC3): 83 ± 2.4 nM
Fold weaker on HDAC3 than HDAC6 (HDAC3; IC50 HDAC3 vs HDAC6): ~19 fold
IC50 (HDAC11): 1400 ± 102 nM
half-life at 0.5 μM [2]: 14.5 h
IC50 (RPMI-8226 [3]): 120 ± 10 nM
IC50 (HDAC7): 715 ± 33.5 nM
IC50 (HDAC5): > 50000 nM
HDAC5 IC50 (HDAC5; duplicate, SD <15%): no activity
SMILES: O=C(NO)c1ccc(CNc2nc3cccc(-c4ccc5c(c4)OCO5)n3n2)cc1 [Compound 19, 4-(((5-(Benzo[d][1, 3]dioxol-5-yl)-[1,2, 4]triazolo[1,5-a]pyridin-2-yl)amino)methyl)-N-hydroxybenzamide]
GI50 (HL60): 440 nM
GI50 (LOX IMVI): 690 nM
GI50 (MALME-3M): 250 nM
GI50 (MOLT-4): 350 nM
GI50 (OVCAR-3): 420 nM
GI50 (M14): 550 nM
GI50 (NCI-H522): 100 nM
GI50 (SK-MEL-2): 250 nM
GI50 (ACHN): 550 nM
GI50 (SK-MEL-5): 550 nM
GI50 (HS 578 T): 140 nM
GI50 (RPMI-8226 [1]): 100 nM
Induction of RPMI-8226 cells apoptosis (RPMI-8226 cells): 85.3%
GI50 (SNB-75): 350 nM
GI50 (MDA-MB-231/ATCC): 690 nM
GI50 (HCT-116): 440 nM
GI50 (HCT-15): 690 nM
GI50 (K-562): 320 nM
GI50 (SNB-19): 1000 nM
GI50 (SR): 100 nM
GI50 (SK-MEL-28): 480 nM
GI50 (CCRF-CEM): 310 nM
GI50 (UACC-62): 420 nM

— publication PMC11463018 (Journal of Enzyme Inhibition and Medicinal Chemistry, 2024)
